Measured values: ChEMBL document CHEMBL4350976, “Sequence modification of heptapeptide selected by phage display as homing device for HT-29 colon cancer cells to improve the anti-tumour activity of drug delivery systems” (Eur J Med Chem, 2019)
Where a SMILES comes first, the peptide text is derived from it. The star is where a group is joined. X1 = COc1cccc2c1C(=O)c1c(O)c3c(c(O)c1C2=O)C[C@@](O)(/C(C)=N/OCC(=O)*)C[C@@H]3O[C@H]1C[C@H](N)[C@H](O)[C@H](C)O1

What was measured:
[1] = Stability in serum free medium at 30 uM incubated for 3 hrs by LC/MS analysis
Outline: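 Conjugates (30 μM) were incubated at 37 °C in serum-free medium. Samples were taken at 0 and 3 h, quenched with acetic acid, lyophilised, desalted on C18 spin columns and analysed by LC-MS.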

[2] = Retention time of the compound using 0.1% TFA in water and 0.1% TFA in acetonitrile-water (80:20 v/v) as eluents by RP-HPLC analysis; assay type: physicochemical
Outline: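 Analytical RP-HPLC. Eluent A was 0.1% TFA in water and eluent B was 0.1% TFA in acetonitrile-water (80:20, v/v). Gradient: 0% B held to 5 min, then to 90% B at 50 min. Flow 1 mL/min, detection at 220 nm. The column was a Phenomenex Aeris Peptide XB-C18 (250×4.6 mm, 3.6 μm) or a Nucleosil C18 (5 μm, 100 Å, 250×4.6 mm), depending on the conjugate series.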

[3] = Stability in 2.5% fetal bovine serum containing medium assessed as drug decomposition measured as Dau=Aoa-LR-OH and H-RYVHLPYAT-NH2 metabolite formation with loss of sugar content at 30 uM measured after 24 hrs by LC/MS analysis; assay type: ADME, cell-free, Bos taurus; conditions: cattle
Outline: (§1)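 Conjugates (30 μM) were incubated at 37 °C in medium containing 2.5% FBS. Samples were taken at 0, 3, 6 and 24 h, quenched with acetic acid, lyophilised, desalted on C18 spin columns and analysed by LC-MS. Cleavage products were identified by mass.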

HT-29 [4] = assay: Cytostatic activity against human HT-29 cells preincubated for 24 hrs under serum free condition followed by compound washout and further incubation for 48 hrs in presence of serum by MTT assay; assay type: functional, cell-based
Outline: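 HT-29 cells were exposed to the compound for 24 h, washed, and kept a further 48 h. Viability was read by MTT. Absorbances were normalized to untreated controls and fitted by nonlinear regression to dose-response curves to give IC50.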

[5] = Drug uptake in human HT-29 cells at 100 uM incubated for 3 hrs by flow cytometry; assay type: ADME, cell-based; conditions: ht-29, 3 h
Outline: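 HT-29 cells were exposed to 100 µM conjugate for 3 h. Flow cytometry recorded the percentage of Dau-positive cells and the mean fluorescence intensity, in duplicate.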

[6] = Drug uptake in human HT-29 cells at 50 uM after 90 mins by fluorescence based confocal microscopic analysis; assay type: ADME, cell-based; conditions: ht-29, 1.5 h
Outline: (§2)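 HT-29 cells were incubated with 50 µM compound in RPMI for 90 min. Imaging was by confocal microscopy, with Dau detected at 550–600 nm emission.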

[7] = Stability in 2.5% fetal bovine serum containing medium at 30 uM measured after 24 hrs by LC/MS analysis; assay type: ADME, cell-free, Bos taurus; conditions: cattle; outline: as §1
[8] = Drug uptake in human HT-29 cells assessed as increase in fluorescence intensity at 25 uM incubated for 3 hrs by flow cytometry; assay type: ADME, cell-based; conditions: ht-29, 3 h
[9] = Aqueous solubility of compound in water; assay type: physicochemical; conditions: buffer
[10] = Drug uptake in cytoplasm of living human HT-29 cells at 50 uM after 90 mins by fluorescence based confocal microscopic analysis; assay type: ADME, subcellular; conditions: ht-29, 1.5 h; outline: as §2
[11] = Drug uptake in nucleus of dead human HT-29 cells at 50 uM after 90 mins by fluorescence based confocal microscopic analysis; assay type: ADME, subcellular; conditions: ht-29, 1.5 h; outline: as §2
PANC-1 = assay: Cytostatic activity against human PANC1 cells preincubated for 24 hrs under serum free condition followed by compound washout and further incubation for 48 hrs in presence of serum by MTT assay; assay type: functional, cell-based
Outline: (§3)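 Cells were grown at 37 °C in 5% CO2 in medium with 10% heat-inactivated FBS (20% for OVCAR-3) plus penicillin/streptomycin. The medium was RPMI-1640 for most lines, DMEM for U-87 MG and MRC-5, and IMDM for PE/CA-PJ lines. Seeding was 3×10^3–10×10^3 cells per well. Cells had 24 h compound exposure, a wash, and 48 h further culture. Read-out was MTT, normalized to untreated cells and fitted by nonlinear regression for IC50.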

[12] = Cytostatic activity against human PECAPJ41 cells preincubated for 24 hrs under serum free condition followed by compound washout and further incubation for 48 hrs in presence of serum by MTT assay; assay type: functional, cell-based; outline: as §3
HCT-116 = assay: Cytostatic activity against human HCT116 cells preincubated for 24 hrs under serum free condition followed by compound washout and further incubation for 48 hrs in presence of serum by MTT assay; assay type: functional, cell-based; outline: as §3
HT-29 [13] = assay: Antitumor activity against human HT-29 cells xenografted in SCID mouse assessed as decrease in number of Ki-67 positive cells measured as proliferation index at 1 mg/kg, ip administered once a week (on days 13 and 20) starting from 13 days post inoculation measured at day 23 post inoculation by KI-67-staining based light microscopic analysis (reference value: 100%); assay type: functional; set-up: scale not given: the % may be the effect or the level left
Outline: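 Tumours from the SCID HT-29 orthotopic study were formalin-fixed and paraffin-embedded, cut at 2 µm, and given citrate pH 6 retrieval at 98 °C for 40 min. They were stained with anti-human Ki-67 (1:40, 1 h RT), then a biotinylated link, HRP polymer and AEC. Ki-67+ cells were counted in 5 fields per tumour at 40× magnification. The proliferation index is the % positive cells.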

A2058 = assay: Cytostatic activity against human A2058 cells preincubated for 24 hrs under serum free condition followed by compound washout and further incubation for 48 hrs in presence of serum by MTT assay; assay type: functional, cell-based; outline: as §3
NCI-H1650 = assay: Cytostatic activity against human NCI-H1650 cells preincubated for 24 hrs under serum free condition followed by compound washout and further incubation for 48 hrs in presence of serum by MTT assay; assay type: functional, cell-based; outline: as §3
HT-29 [14] = assay: Antitumor activity against human HT-29 cells xenografted in SCID mouse assessed as tumor growth inhibition by measuring decrease in tumor growth at 1 mg/kg, ip administered once per week for 2 times starting from 13 days post inoculation measured at day 23 post inoculation; conditions: HT-29, ip
MDA-MB-231 = assay: Cytostatic activity against human MDA-MB-231 cells preincubated for 24 hrs under serum free condition followed by compound washout and further incubation for 48 hrs in presence of serum by MTT assay; assay type: functional, cell-based; outline: as §3
OVCAR-3 = assay: Cytostatic activity against human OVCAR3 cells preincubated for 24 hrs under serum free condition followed by compound washout and further incubation for 48 hrs in presence of serum by MTT assay; assay type: functional, cell-based; outline: as §3
[15] = Cytostatic activity against human PE/CA-PJ15 cells preincubated for 24 hrs under serum free condition followed by compound washout and further incubation for 48 hrs in presence of serum by MTT assay; assay type: functional, cell-based; outline: as §3
[16] = Drug uptake in nucleus of human HT-29 cells assessed as increase in fluorescence at 50 uM after 90 mins by fluorescence based confocal microscopic analysis; assay type: ADME, subcellular; conditions: ht-29, 1.5 h; outline: as §2
CT26.WT = assay: Cytostatic activity against mouse CT26.WT cells preincubated for 24 hrs under serum free condition followed by compound washout and further incubation for 48 hrs in presence of serum by MTT assay; assay type: functional, cell-based; outline: as §3
PC-3 = assay: Cytostatic activity against human PC3 cells preincubated for 24 hrs under serum free condition followed by compound washout and further incubation for 48 hrs in presence of serum by MTT assay; assay type: functional, cell-based; outline: as §3
MRC5 = assay: Cytostatic activity against human MRC5 cells preincubated for 24 hrs under serum free condition followed by compound washout and further incubation for 48 hrs in presence of serum by MTT assay; assay type: ADME, cell-based; outline: as §3
WiDr = assay: Cytostatic activity against human WiDr cells preincubated for 24 hrs under serum free condition followed by compound washout and further incubation for 48 hrs in presence of serum by MTT assay; assay type: functional, cell-based; outline: as §3
MCF7 = assay: Cytostatic activity against human MCF7 cells preincubated for 24 hrs under serum free condition followed by compound washout and further incubation for 48 hrs in presence of serum by MTT assay; assay type: functional, cell-based; outline: as §3
HepG2 = assay: Cytostatic activity against human HepG2 cells preincubated for 24 hrs under serum free condition followed by compound washout and further incubation for 48 hrs in presence of serum by MTT assay; assay type: functional, cell-based; outline: as §3
HT-29 [17] = assay: Antitumor activity against human HT-29 cells xenografted in SCID mouse assessed as tumor growth inhibition by measuring decrease in tumor weight at 1 mg/kg, ip administered once a week (on day 13 and 20) starting from 13 days post inoculation measured at day 23 post inoculation relative to control; assay type: functional; conditions: HT-29, ip
DU-145 = assay: Cytostatic activity against human DU145 cells preincubated for 24 hrs under serum free condition followed by compound washout and further incubation for 48 hrs in presence of serum by MTT assay; assay type: functional, cell-based; outline: as §3
U-87 MG = assay: Cytostatic activity against human U87 cells preincubated for 24 hrs under serum free condition followed by compound washout and further incubation for 48 hrs in presence of serum by MTT assay; assay type: functional, cell-based, U-87MG ATCC; outline: as §3
[18] = Cytostatic activity against human M24 cells preincubated for 24 hrs under serum free condition followed by compound washout and further incubation for 48 hrs in presence of serum by MTT assay; assay type: functional, cell-based; outline: as §3
[19] = Toxicity in SCID mouse xenografted with human HT-29 cells assessed as body weight loss at 1 mg/kg, ip administered once a week (on day 13 and 20) starting from 13 days post inoculation measured upto 23 days post inoculation; assay type: organism-based; conditions: in vivo
[20] = Cytostatic activity against human WM983B cells preincubated for 24 hrs under serum free condition followed by compound washout and further incubation for 48 hrs in presence of serum by MTT assay; assay type: functional, cell-based; outline: as §3
4T1 = assay: Cytostatic activity against mouse 4T1 cells preincubated for 24 hrs under serum free condition followed by compound washout and further incubation for 48 hrs in presence of serum by MTT assay; assay type: functional, cell-based; outline: as §3
[21] = Toxicity in SCID mouse xenografted with human HT-29 cells assessed as animal death at 1 mg/kg, ip administered once a week (on days 13 and 20) starting from 13 days post inoculation measured upto 23 days post inoculation; assay type: organism-based; conditions: in vivo
NCI-H1975 = assay: Cytostatic activity against human NCI-H1975 cells preincubated for 24 hrs under serum free condition followed by compound washout and further incubation for 48 hrs in presence of serum by MTT assay; assay type: functional, cell-based; outline: as §3
B16 = assay: Cytostatic activity against mouse B16 cells preincubated for 24 hrs under serum free condition followed by compound washout and further incubation for 48 hrs in presence of serum by MTT assay; assay type: functional, cell-based; outline: as §3
A549 = assay: Cytostatic activity against human A549 cells preincubated for 24 hrs under serum free condition followed by compound washout and further incubation for 48 hrs in presence of serum by MTT assay; assay type: functional, cell-based; outline: as §3

COc1cccc2c1C(=O)c1c(O)c3c(c(O)c1C2=O)C[C@@](O)(/C(C)=N/OCC(=O)N[C@@H](CC(C)C)C(=O)N[C@@H](CCCNC(=N)N)C(=O)N[C@@H](CCCNC(=N)N)C(=O)N[C@@H](Cc1ccc(O)cc1)C(=O)N[C@H](C(=O)N[C@@H](Cc1cnc[nH]1)C(=O)N[C@@H](CC(C)C)C(=O)N1CCC[C@H]1C(=O)N[C@@H](Cc1ccc(O)cc1)C(=O)N[C@@H](C)C(=O)N[C@H](C(N)=O)[C@@H](C)O)C(C)C)C[C@@H]3O[C@H]1C[C@H](N)[C@H](O)[C@H](C)O1 (X1-LRRYVHLPYAT-NH2)
Stability [1]: Stable | Retention time [2]: 31.2 to 31.3 min | Stability [3]: Unstable | IC50 (HT-29 [4]): > 50000 nM | Drug uptake [5]: Not Active | Drug uptake [6]: Not Active

COc1cccc2c1C(=O)c1c(O)c3c(c(O)c1C2=O)C[C@@](O)(/C(C)=N/OCC(=O)N[C@@H](CC(C)C)C(=O)N[C@@H](CCCNC(=N)N)C(=O)N[C@@H](CCCNC(=N)N)C(=O)N[C@@H](Cc1ccc(O)cc1)C(=O)N[C@H](C(=O)N[C@@H](Cc1cnc[nH]1)C(=O)N[C@@H](CC(C)C)C(=O)N[C@@H](CO)C(=O)N[C@@H](Cc1ccc(O)cc1)C(=O)N[C@@H](C)C(=O)N[C@H](C(N)=O)[C@@H](C)O)C(C)C)C[C@@H]3O[C@H]1C[C@H](N)[C@H](O)[C@H](C)O1 (X1-LRRYVHLSYAT-NH2)
Stability [1]: Stable | Retention_time [2]: 28.9 min | Stability [7]: Stable | IC50 (HT-29 [4]): 24800 nM | Drug uptake [8]: Active | solubility [9]: Soluble | Drug uptake [10]: Active | Drug uptake [11]: Active

COc1cccc2c1C(=O)c1c(O)c3c(c(O)c1C2=O)C[C@@](O)(C(C)=O)C[C@@H]3O[C@H]1C[C@H](N)[C@H](O)[C@H](C)O1 [DAUNORUBICIN]
IC50 (PANC-1): 467 nM | IC50 [12]: 25.8 nM | IC50 (HCT-116): 127 nM | Activity (HT-29 [13]): 94% | IC50 (A2058): 33.3 nM | IC50 (NCI-H1650): 47.5 nM | inhibition in vivo at 1 mg/kg (HT-29 [14]): 30% | IC50 (MDA-MB-231): 52.9 nM | IC50 (OVCAR-3): 473 nM | IC50 [15]: 26.7 nM | Drug uptake [16]: Active | IC50 (CT26.WT): 126 nM | IC50 (PC-3): 26 nM | IC50 (MRC5): 255 nM | IC50 (WiDr): 240 nM | IC50 (HT-29 [4]): 203 nM | IC50 (MCF7): 286 nM | IC50 (HepG2): 21.3 nM | inhibition in vivo at 1 mg/kg (HT-29 [17]): 84% | IC50 (DU-145): 24.5 nM | IC50 (U-87 MG): 27.9 nM | IC50 [18]: 93.6 nM | Activity [19]: Toxic | IC50 [20]: 44.3 nM | IC50 (4T1): 40.8 nM | Activity [21]: Toxic | IC50 (NCI-H1975): 13.3 nM | IC50 (B16): 8.9 nM | IC50 (A549): 68.2 nM
